From ChEMBL document CHEMBL1649289, “Paradoxical growth of Candida dubliniensis does not preclude in vivo response to echinocandin therapy” (2009)
Converted amounts (≈) assume the structure as drawn. Starred links: 1 amine or outer side, 2 acyl side, 3 side chain; linkers in the order of their positions; H or OH if unused. Positions of bridges follow the written chain, without caps; N, C: chain ends. Non-standard residues stand in square brackets, D forms with d. Residues, ends and D or L forms follow the SMILES beside them. *: point of attachment. pTerphenylCO(4''-OnC5H11) = CCCCCOc1ccc(-c2ccc(-c3ccc(C(=O)*)cc3)cc2)cc1; Orn(4R-OH,5R-OH) = O=C([C@H](C[C@@H](O)[C@@H](O)N[*:3])N[*:1])[*:2]; hTyr(3S-OH,4S-OH) = N[C@H](C(=O)O)[C@H](O)[C@@H](O)c1ccc(O)cc1; Pro(3S-OH,4S-Me) = C[C@H]1CN[C@H](C(=O)O)[C@H]1O; Hyp = O=C(O)[C@@H]1C[C@@H](O)CN1

Experiments:
Type in all cases: functional
Candida dubliniensis [1] = test: Antifungal activity against Candida dubliniensis FMR 10032 infected in immunosuppressed OF1 mouse assessed as fungal count in spleen at 1 mg/kg/day, iv […]
Summary of the method: (§1)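 Male OF1 mice, 10 per group, were immunosuppressed on infection day with cyclophosphamide 200 mg/kg i.p. plus 5-fluorouracil 150 mg/kg i.v., then challenged i.v. with 1.5 × 10^5 CFU. Drug was given at 1 mg/kg i.v. once daily for 5 days, starting 24 h after challenge. One day after treatment ended, kidney and spleen homogenates were plated in 10-fold dilutions on Sabouraud agar (35°C, 3 days) and mean log10 CFU was reported.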

Candida dubliniensis [2] = test: Antifungal activity against Candida dubliniensis 10033 by hemocytometry
Summary of the method: (§2)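 Minimal fungicidal concentration from the broth dilution test, defined as the lowest drug level giving ≥99.9% reduction in CFU/ml. Inocula were adjusted by hemocytometer.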

Candida dubliniensis [3] = test: Antifungal activity against Candida dubliniensis 10035 after 48 hrs; details: Candida dubliniensis, 10035, 48 h
Summary of the method: (§3)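 CLSI M27-A3 broth microdilution. Yeast inoculum was adjusted with a hemocytometer. MIC was read at 24 h or 48 h as the lowest concentration giving 50% growth inhibition.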

Candida dubliniensis [4] = test: Antifungal activity against Candida dubliniensis FMR 10034 infected in immunosuppressed OF1 mouse assessed as fungal count in spleen at 1 mg/kg/day, iv […]; summary of the method: as §1
Candida dubliniensis [5] = test: Antifungal activity against Candida dubliniensis 10033 after 24 hrs; details: Candida dubliniensis, 10033, 24 h; summary of the method: as §3
Candida dubliniensis [6] = test: Antifungal activity against Candida dubliniensis 9456 after 24 hrs; details: Candida dubliniensis, 9456, 24 h; summary of the method: as §3
Candida dubliniensis [7] = test: Antifungal activity against Candida dubliniensis 10032 by hemocytometry; summary of the method: as §2
Candida dubliniensis [8] = test: Antifungal activity against Candida dubliniensis 9453 assessed as compound concentration at which paradoxical growth of observed after 48 hrs
Summary of the method: (§4)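 Broth dilution susceptibility testing of yeasts per CLSI reference method M27-A3, with inocula adjusted by hemocytometer count. Wells were read at 24 and 48 h. The paradoxical growth range is the span of drug concentrations (μg/ml) over which growth reappeared above the inhibitory concentration. Where growth occurred across the entire concentration range (trailing), no range was determined.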

Candida dubliniensis [9] = test: Antifungal activity against Candida dubliniensis 9453 after 24 hrs; details: Candida dubliniensis, 9453, 24 h; summary of the method: as §3
Candida dubliniensis [10] = test: Antifungal activity against Candida dubliniensis 10033 after 48 hrs; details: Candida dubliniensis, 10033, 48 h; summary of the method: as §3
Candida dubliniensis [11] = test: Antifungal activity against Candida dubliniensis 9456 after 48 hrs; details: Candida dubliniensis, 9456, 48 h; summary of the method: as §3
Candida dubliniensis [12] = test: Antifungal activity against Candida dubliniensis FMR 10034 infected in OF1 mouse assessed as fungal count in kidney at 10 mg/kg/day, iv […]
Summary of the method: (§5)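 Immunocompetent male OF1 mice, 10 per group, were challenged i.v. with 1.5 × 10^7 CFU. Drug was given i.v. once daily at 1 or 10 mg/kg for 3 days, starting 24 h post-challenge; controls were untreated. Mice were killed 1 day after the last dose. Kidneys and spleen were homogenized in saline, serial 10-fold dilutions were plated on Sabouraud agar at 35°C for 3 days, and mean log10 CFU was reported.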

Candida dubliniensis [13] = test: Antifungal activity against Candida dubliniensis 10034 after 24 hrs; details: Candida dubliniensis, 10034, 24 h; summary of the method: as §3
Candida dubliniensis [14] = test: Antifungal activity against Candida dubliniensis FMR 10032 infected in OF1 mouse assessed as fungal count in kidney at 10 mg/kg/day, iv […]; summary of the method: as §5
Candida dubliniensis [15] = test: Antifungal activity against Candida dubliniensis 10032 after 24 hrs; details: Candida dubliniensis, 10032, 24 h; summary of the method: as §3
Candida dubliniensis [16] = test: Antifungal activity against Candida dubliniensis 9456 assessed as compound concentration at which paradoxical growth of observed after 48 hrs; summary of the method: as §4
Candida dubliniensis [17] = test: Antifungal activity against Candida dubliniensis FMR 10032 infected in OF1 mouse assessed as fungal count in spleen at 10 mg/kg/day, iv […]; summary of the method: as §5
Candida dubliniensis [18] = test: Antifungal activity against Candida dubliniensis 10031 after 24 hrs; details: Candida dubliniensis, 10031, 24 h; summary of the method: as §3
Candida dubliniensis [19] = test: Antifungal activity against Candida dubliniensis 10031 by hemocytometry; summary of the method: as §2
Candida dubliniensis [20] = test: Antifungal activity against Candida dubliniensis 10031 after 48 hrs; details: Candida dubliniensis, 10031, 48 h; summary of the method: as §3
Candida dubliniensis [21] = test: Antifungal activity against Candida dubliniensis 10033 assessed as compound concentration at which paradoxical growth of observed after 48 hrs; summary of the method: as §4
Candida dubliniensis [22] = test: Antifungal activity against Candida dubliniensis FMR 10034 infected in immunosuppressed OF1 mouse assessed as fungal count in kidney at 1 mg/kg/day, iv […]; summary of the method: as §1
Candida dubliniensis [23] = test: Antifungal activity against Candida dubliniensis FMR 10034 infected in OF1 mouse assessed as fungal count in spleen at 1 mg/kg/day, iv […]; summary of the method: as §5
Candida dubliniensis [24] = test: Antifungal activity against Candida dubliniensis FMR 10034 infected in OF1 mouse assessed as fungal count in spleen at 10 mg/kg/day, iv […]; summary of the method: as §5
Candida dubliniensis [25] = test: Antifungal activity against Candida dubliniensis 10032 after 48 hrs; details: Candida dubliniensis, 10032, 48 h; summary of the method: as §3
Candida dubliniensis [26] = test: Antifungal activity against Candida dubliniensis FMR 10032 infected in OF1 mouse assessed as fungal count in spleen at 1 mg/kg/day, iv […]; summary of the method: as §5
Candida dubliniensis [27] = test: Antifungal activity against Candida dubliniensis FMR 10032 infected in OF1 mouse assessed as fungal count in kidney at 1 mg/kg/day, iv […]; summary of the method: as §5
Candida dubliniensis [28] = test: Antifungal activity against Candida dubliniensis 9456 by hemocytometry; summary of the method: as §2
Candida dubliniensis [29] = test: Antifungal activity against Candida dubliniensis FMR 10032 infected in immunosuppressed OF1 mouse assessed as fungal count in kidney at 1 mg/kg/day, iv […]; summary of the method: as §1
Candida dubliniensis [30] = test: Antifungal activity against Candida dubliniensis 9453 by hemocytometry; summary of the method: as §2
Candida dubliniensis [31] = test: Antifungal activity against Candida dubliniensis 10034 by hemocytometry; summary of the method: as §2
Candida dubliniensis [32] = test: Antifungal activity against Candida dubliniensis 10035 after 24 hrs; details: Candida dubliniensis, 10035, 24 h; summary of the method: as §3
Candida dubliniensis [33] = test: Antifungal activity against Candida dubliniensis 10034 assessed as compound concentration at which paradoxical growth of observed after 48 hrs
Summary of the method: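 In the same broth dilution (CLSI M27-A3) tests, read at 24 or 48 h, this is the range of drug concentrations over which paradoxical growth appeared. It was not set when growth occurred across the whole tested range (trailing).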

Candida dubliniensis [34] = test: Antifungal activity against Candida dubliniensis 9453 after 48 hrs; details: Candida dubliniensis, 9453, 48 h; summary of the method: as §3
Candida dubliniensis [35] = test: Antifungal activity against Candida dubliniensis FMR 10034 infected in OF1 mouse assessed as fungal count in kidney at 1 mg/kg/day, iv […]; summary of the method: as §5
Candida dubliniensis [36] = test: Antifungal activity against Candida dubliniensis 10034 after 48 hrs; details: Candida dubliniensis, 10034, 48 h; summary of the method: as §3

`CCCCCOc1ccc(-c2ccc(-c3ccc(C(=O)N[C@H]4C[C@@H](O)[C@@H](O)NC(=O)[C@@H]5[C@@H](O)[C@@H](C)CN5C(=O)[C@H]([C@@H](C)O)NC(=O)[C@H]([C@H](O)[C@@H](O)c5ccc(O)cc5)NC(=O)[C@@H]5C[C@@H](O)CN5C(=O)[C@H]([C@@H](C)O)NC4=O)cc3)cc2)cc1` [ANIDULAFUNGIN] ({pTerphenylCO(4''-OnC5H11)}-[Orn(4R-OH,5R-OH)]T[Hyp][hTyr(3S-OH,4S-OH)]T[Pro(3S-OH,4S-Me)]; lactam 1-C) showed a log10cfu (Candida dubliniensis [1]) of 2.62, an MFC (Candida dubliniensis [2]) of 2 µg/mL (≈ 1.75 µM) and an MIC50 (Candida dubliniensis [3]) of under 0.03 µg/mL. The log10cfu (Candida dubliniensis [4]) was 2.96, the MIC50 (Candida dubliniensis [5]) was under 0.03 µg/mL and the MIC50 (Candida dubliniensis [6]) was under 0.03 µg/mL. The MFC (Candida dubliniensis [7]) was 2 µg/mL (≈ 1.75 µM), the Activity (Candida dubliniensis [8]) was 4 µg/mL and the MIC50 (Candida dubliniensis [9]) was under 0.03 µg/mL. For the same molecule, the MIC50 (Candida dubliniensis [10]) was 0.06 µg/mL (≈ 0.0526 µM), the MIC50 (Candida dubliniensis [11]) was under 0.03 µg/mL and the log10cfu (Candida dubliniensis [12]) was 4.63. For the same molecule, the MIC50 (Candida dubliniensis [13]) was under 0.03 µg/mL, the log10cfu (Candida dubliniensis [14]) was 2.95 and the MIC50 (Candida dubliniensis [15]) was under 0.03 µg/mL. For the same molecule, the Activity (Candida dubliniensis [16]) was 8 µg/mL, the log10cfu (Candida dubliniensis [17]) was 2.64 and the MIC50 (Candida dubliniensis [18]) was under 0.03 µg/mL. The MFC (Candida dubliniensis [19]) was over 16 µg/mL, the MIC50 (Candida dubliniensis [20]) was under 0.03 µg/mL and the Activity (Candida dubliniensis [21]) was 4 µg/mL. It also gave a log10cfu (Candida dubliniensis [22]) of 5.94, a log10cfu (Candida dubliniensis [23]) of 4.54 and a log10cfu (Candida dubliniensis [24]) of 4.25. The MIC50 (Candida dubliniensis [25]) was under 0.03 µg/mL, the log10cfu (Candida dubliniensis [26]) was 4.21 and the log10cfu (Candida dubliniensis [27]) was 5.65. For the same molecule, the MFC (Candida dubliniensis [28]) was over 16 µg/mL, the log10cfu (Candida dubliniensis [29]) was 5.75 and the MFC (Candida dubliniensis [30]) was over 16 µg/mL. It also gave an MFC (Candida dubliniensis [31]) of over 16 µg/mL, an MIC50 (Candida dubliniensis [32]) of under 0.03 µg/mL and an Activity (Candida dubliniensis [33]) of 4 µg/mL. The MIC50 (Candida dubliniensis [34]) was under 0.03 µg/mL, the log10cfu (Candida dubliniensis [35]) was 6.33 and the MIC50 (Candida dubliniensis [36]) was under 0.03 µg/mL.
